HIF activator: HIF pathway transcriptional activation | U2OS HRE-luciferase reporter, luminescence; normalized: DMSO 0%, desferrioxamine 100% | activation, % at 7.5 µM (by protocol) | hit rate 0.32% among 300,000 | AID 1910;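 active means mean activation of at least 10% of the iron chelator positive control signal, with at least half of replicates also reaching 10%; inconclusive means mean and replicate majority disagree about reaching 10%; inactive means mean and most replicates under 10%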
CSC inhib: cancer stem cell inhibition | cancer stem cell-like cells viability, luminescence | inhibition, % at 7.5 µM | hit rate 1.1% among 300,000; in the data active means inhibition above about 75%; inconclusive means no clear call, values can overlap the other calls; tested in HMLE shEcad cells
SKKanGAS inh: blocks kanamycin growth of S. pyogenes SKKanGAS strain; BacTiter-Glo, 6 h; inhibition, % at 7.5 µM; hit rate 1.3% among 300,000;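 active means mean replicate score, as percent of positive control median, at least 50; inconclusive means mean below 50 but one replicate at or above 50; inactive means mean and every replicate below 50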;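 further: strain carries kanamycin resistance gene driven by streptokinase promoter and grows in 40 µg/ml kanamycin; loss of luminescence reflects streptokinase promoter inhibition or plain growth inhibition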
T cruzi repl: blocks replication of Trypanosoma cruzi; AID 1885; inhibition, % (concentration not given with the values); T. cruzi beta-gal in NIH3T3, luminescence, 90 h; hit rate 1.4% among 300,000;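 active means mean inhibition across valid replicates above about 55%, limit read from the data; inconclusive means mean below that limit but half or more replicates reach it; inactive means mean below it, under half of replicates reach it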;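 further: signal also drops with host cell toxicity which is not excluded here; higher percent means less beta-gal luminescence so fewer parasites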
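System: Mouse NIH/3T3 fibroblasts infected with β-gal-expressing T. cruzi Tulahuen C4 | Quantity: NIH/3T3 cells, 5,000 per well | Reagent: 5000 reporter trypomastigotes per well | Dosing: Compound pinned at 50 nL/well, DMSO | Schedule: 3 h host attachment, then at least 90 h co-culture | Detection: GalScreen luminescence, 60 min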
Beta apoptosis: blocks beta cell apoptosis; INS-1E cytokine-induced death, ATP luminescence, 48 h; percent of positive-control rescue, neutral wells zero; protection from apoptosis, % (test concentration not listed); hit rate 0.8% among 300,000; AID 435005;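 active means Every replicate reaches about 75%, or at least half do and their mean reaches it too, limit read from the data; inconclusive means At least half of replicates reach the limit but their mean does not; inactive means Under half of replicates reach the limit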;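 further: higher means more ATP so stronger rescue from cytokine killing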
PfHsp90 yeast 2: growth inhibition of yeast expressing Plasmodium Hsp90; S. cerevisiae expressing PfHsp90, BacTiter-Glo ATP, 48 h; yeast lacking PDR1 and PDR3 efflux regulators; inhibition, % at 9.4 µM; hit rate 0.32% among 310,000;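 active means every replicate shows inhibition above about 80%, whatever the replicate mean, limit read from the data; inconclusive means mean inhibition reaches the set limit but some replicate falls short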
Each line names hits and unclear results; the compound was inactive in the other large screens. The list is not random: actives were taken first. Their share in the collection is about 3.6%.

O=C(C1CCC1)N1CCc2cc(S(=O)(=O)Nc3ccc4c(c3)OCCO4)ccc21	Beta apoptosis 79
CCc1ccc(S(=O)(=O)/N=C2\C=CC(=O)c3ccccc32)cc1	none (no result: SKKanGAS inh, PfHsp90 yeast 2)
O=C1CC(N(CCc2ccccc2)C(=S)Nc2ccccc2)C(=O)N1c1ccc(Br)cc1 (centres undefined)	SKKanGAS inh 68.8
CC(/C=C1\SC(=S)N(C(C(=O)O)c2ccccc2)C1=O)=C\c1ccccc1 (centres undefined)	SKKanGAS inh 60.6
Cc1ccc(S(=O)(=O)N(CC(=O)Nc2cccc([N+](=O)[O-])c2)C2CCCCC2)cc1	none (no result: CSC inhib)
CCCCCCCCCC(=O)NNC(=O)c1c(O)c2ccccc2n(CCC)c1=O	SKKanGAS inh 101
CC(=O)NC(c1cc(F)c2cccnc2c1O)C1CC1 (centres undefined)	none (no result: HIF activator, SKKanGAS inh, T cruzi repl, PfHsp90 yeast 2)
CC[C@]12c3[nH]c4ccc(Cl)cc4c3CCN1C(=O)[C@@H](CC(=O)NCCC1=CCCCC1)C[C@@H]2C(=O)N1CCN(C(=O)C2CC2)CC1	none (no result: HIF activator, CSC inhib, SKKanGAS inh, T cruzi repl, Beta apoptosis)
CCn1cc(C(=O)O)c(=O)c2cc(F)c(N3CCN(C(=O)Nc4ccccc4)CC3)cc21	none (no result: Beta apoptosis)
CC1=NN(c2ccccc2)C(=O)C1C=Nc1ccc(N(C)C)cc1 (centres undefined)	CSC inhib 86.5
CC(=O)c1ccc(NC(=O)c2ccc([N+](=O)[O-])o2)cc1	CSC inhib 79.6
COCCN(CC(=O)Nc1cccc(C)c1C)C(=O)CN1C(=O)NC2(CCCCC2)C1=O	none (no result: HIF activator, SKKanGAS inh, T cruzi repl, PfHsp90 yeast 2)
CN1C(=O)N(C)C2(c3ccccc3)NC(=O)NC12c1ccccc1 (centres undefined)	none
Cc1ccc(CNC(=O)CN(C(=O)C2(C)CC(=O)N=C3C=CC=CN32)c2ccc(F)cc2)cc1 (centres undefined)	none
O=C(OCCN=C1NS(=O)(=O)c2ccccc21)c1ccco1	none
Cc1ccc(NS(=O)(=O)c2cc3c4c(cccc4c2)C(=O)NC3=O)cc1C	CSC inhib 79
COc1ccc(NC(=O)NN2CCN(C)CC2)cc1OC	none
CCOc1cc(CNc2ccc(N3CCCCC3)cc2)cc(Br)c1OCC(=O)NC(C)(C)C	T cruzi repl 58 (no result: Beta apoptosis)
CN(c1ccccc1)S(=O)(=O)c1ccc(C(=O)Nc2ccncc2)cc1	T cruzi repl 70 (no result: Beta apoptosis, PfHsp90 yeast 2)
N=c1c2c(-c3ccccc3)c(-c3ccccc3)n(Cc3ccccc3)c2ncn1CCO	T cruzi repl 57.3
COc1cc(OC)cc(-c2nnc(Nc3nc4c(F)cccc4s3)o2)c1	none
CC1=CC2=NC(=O)/C(=C\c3cc(C)n(-c4ccccc4F)c3C)C(=N)N2O1	none
CC(Oc1ccc(Cl)cc1Cl)C(=O)NNC(=O)c1ccncc1 (centres undefined)	none
CCCCC(CC)C(=O)Nc1ncc([N+](=O)[O-])s1 (centres undefined)	T cruzi repl 81
Cc1cc2oc3cc(NCCC4CCCN4C)ccc3c(=O)c2cc1C (centres undefined)	CSC inhib 103
O=C(NCCc1ccccn1)c1ccc(OC2CCN(Cc3ccccn3)CC2)cc1	SKKanGAS inh inconclusive
O=C(C[n+]1cc(-c2ccccc2)n2c1CCCCC2)c1ccc(Cl)cc1	none
Cn1c(=O)[nH]c2c(c1=O)CCO2	none (no result: HIF activator, CSC inhib, SKKanGAS inh, T cruzi repl, Beta apoptosis)
O=C(N/N=C/c1cnc(N2CCCCC2)s1)c1ccc(C(F)(F)F)cc1	Beta apoptosis 104
C=CCOc1nc(-c2ccccc2Cl)nc2ccccc12	HIF activator 63.5 (no result: Beta apoptosis)
COc1cc([N+](=O)[O-])c(N2CCOCC2)c([N+](=O)[O-])c1OC	T cruzi repl 75.4
Cc1ccc(Sc2c([N+](=O)[O-])c(=O)n(C)c3ccccc23)cc1	CSC inhib 118.3
Cc1ccc(CN2CCC(Oc3cccc(C(=O)N(C)CCN(C)C)c3)CC2)cc1C	T cruzi repl 57
CCc1cccc(C)c1NC(=O)CSc1n[nH]c(N)n1	none (no result: HIF activator, SKKanGAS inh, T cruzi repl)
O=C(c1nc2ccc(Cl)cn2c1CN1CCCC1)N1CCc2ccccc2C1	none
Cc1ccc(-n2c(N)c(-c3nc4ccccc4n3C)sc2=S)cc1	SKKanGAS inh 50 (no result: CSC inhib, PfHsp90 yeast 2)
Cc1cc(C)c2nc(N(CCCN(C)C)C(=O)c3ccc4c(c3)OCCO4)sc2c1	T cruzi repl 57 (no result: Beta apoptosis)
COC(=O)[C@@H](Cc1ccccc1)N(Cc1ccccc1)S(=O)(=O)N(Cc1ccccc1)[C@H](Cc1ccccc1)C(=O)OC	Beta apoptosis 118.8 (no result: HIF activator, SKKanGAS inh, T cruzi repl)
O=C1c2ccccc2C(=O)c2c1ccc(O)c2O	none (no result: HIF activator, CSC inhib, SKKanGAS inh, T cruzi repl, Beta apoptosis)
CC(=O)NC(c1ccc(Cl)cc1)c1ccc2cccnc2c1O (centres undefined)	PfHsp90 yeast 2 113.9 (no result: HIF activator, CSC inhib, SKKanGAS inh, T cruzi repl, Beta apoptosis)
COC(=O)C1=C(C)NC(C)=C(C(=O)OC)C1c1cc2cc(C)ccc2[nH]c1=O	none (no result: PfHsp90 yeast 2)
O=C(Nc1ccccc1N1CCN(C(=O)c2ccc(Cl)cc2)CC1)c1ccc(Br)cc1	T cruzi repl 64.1 (no result: Beta apoptosis)
O=C(CNC1CCCCC1)Nc1ccc([N+](=O)[O-])cc1C(=O)Nc1ccccc1F	none
CC(C)(O)c1ccccc1CC[C@@H](SCC1(CC(=O)O)CC1)c1cccc(/C=C/c2ccc3ccc(Cl)cc3n2)c1	CSC inhib 96.9, SKKanGAS inh 104.7
OCCNc1nc(N2CCCCC2)nc2ccccc12	none
CCn1cc([N+](=O)[O-])c(C(=O)N2N=C(c3ccc4ccccc4c3)CC2c2ccccc2O)n1 (centres undefined)	none
CC1CCCCN1C(=O)COC(=O)C1CCN(S(=O)(=O)c2ccc3c(c2)OCCO3)CC1 (centres undefined)	none
Cc1cc(OCCOc2cccc3cccnc23)cc(C)c1Cl	none
COc1cc(NC(=O)CN2C(=O)NC(CC(C)C)C2=O)cc(OC)c1OC (centres undefined)	none (no result: HIF activator, CSC inhib, SKKanGAS inh, T cruzi repl)
CCSc1nnc(-c2sc3nnc(-c4ccccc4)c(-c4ccccc4)c3c2N)o1	CSC inhib 119.9
Cn1cncc1C#Cc1c(-c2ccc(S(C)(=O)=O)cc2)sc2ccccc12	none (no result: HIF activator, CSC inhib, SKKanGAS inh, T cruzi repl, Beta apoptosis)
COc1ccc(-c2sc3ccc(N4CCOCC4)cc3c2C#CCCO)cc1	CSC inhib 122.6 (no result: HIF activator, SKKanGAS inh, T cruzi repl)
CC(CNC(=O)c1ccc(OC2CCN(Cc3ccccn3)CC2)cc1)Oc1cccnc1 (centres undefined)	Beta apoptosis 100
Cc1cn([C@H]2C[C@H](O)[C@@H](CCC(=O)NCc3ccco3)O2)c(=O)[nH]c1=O	none (no result: HIF activator, CSC inhib, SKKanGAS inh, T cruzi repl, Beta apoptosis)
NC(=S)N=Nc1ccc(NN=C(N)N)cc1	SKKanGAS inh 106
O=C1C(Cl)=C(Nc2ccc(O)cc2)C(=O)c2ccccc21	CSC inhib 124, T cruzi repl 63
O=S(=O)(NC1CC2CCC1C2)c1ccc(Br)cc1 (centres undefined)	PfHsp90 yeast 2 107.9
S=c1[nH]nc(-c2cc(-c3ccccc3)n[nH]2)n1/N=C/c1ccc(Cl)cc1	SKKanGAS inh 56
Cc1ccc(N(CCC#N)C(=O)CCl)cc1C	T cruzi repl 59

Assay outcomes deposited in PubChem by Broad Institute.
